From ChEMBL document CHEMBL5338759, “N-Phenyl-1-(phenylsulfonyl)-1H-1,2,4-triazol-3-amine as a New Class of HIV-1 Non-nucleoside Reverse Transcriptase Inhibitor” (J Med Chem, 2023)

Key:
[1] = Subacute toxicity in BALB/c mouse assessed as reduction in total protein level at 25 to 250 mg/kg, IG measured daily for 30 days; format: organism-based; settings: in vivo, po, 720 h, dose 25-250 mg/kg, time 30 day
How it was run: (§1)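 Dosing was daily intragastric 25 or 250 mg/kg in 1% starch gel (0.2 ml/20 g) for 30 days in male Balb/C mice, 17 per group, with starch gel controls. After the final dose, mice were fasted for 2 h with water available, then bled. Serum was clotted for 30 min at room temperature and centrifuged at 3500 rpm. Total protein, urea, creatinine, AST, ALT and alkaline phosphatase were assayed and compared by Mann-Whitney with Holm-Šídák, p < 0.05.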

[2] = system: Human immunodeficiency virus 1; assay: Antiviral activity against wild type HIV1 IIIB infected in human TZM-bl cells; format: functional, organism-based; settings: Human immunodeficiency virus 1, IIIB
How it was run: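 TZM-bl cells (2x10⁵/mL) infected with HIV-1 IIIB grown in H9 cells, with 15 µg/mL DEAE-dextran; serial dilutions from 10 mM DMSO stocks, DMSO held constant (0.005% or 0.05%); 37°C, 5% CO₂, 48 hr; cells lysed, luciferase RLU read.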

[3] = Selectivity index, ratio of CC50 for cytotoxicity against human TZM-bl cells assessed as reduction in cell viability by MTS assay to EC50 for antiviral activity against wild type HIV1 IIIB infected in human TZM-bl cells; format: toxicity, cell-based; settings: read-out: Ratio CC50/EC50
[4] = Metabolic stability in human liver microsome measured up to 60 mins presence of NADPH; format: ADME; settings: microsomes, 1 h
[5] = Safety index, ratio of TC10 for neurotoxicity in mouse primary neurons assessed as loss of MAP-2 intensity to EC50 for antiviral activity against wild type HIV1 IIIB infected in human TZM-bl cells; format: toxicity, cell-based
How it was run: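 Primary neuronal cultures from cortex/hippocampus of E16 CD1 mouse embryos (>95% neurons). Cells were then methanol:acetic acid-fixed and MAP-2 stained, and intensity was image-quantified. S-index = TC10/(100×EC50 vs HIV-1 IIIB in TZM-bl).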

[6] = Half life in BALB/c mouse plasma at 250 mg/kg, IG measured at 0.5 to 24 hrs by HPLC-MS analysis; format: ADME, organism-based; settings: in vivo, po, time 0.5-24 hrs
How it was run: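 Mice averaging 20 g (24 animals) were fasted 1 h before and 1 h after dosing. They received 250 mg/kg as 0.5 ml suspension in 1% CMC, 0.05% Tween 80 by intragastric intubation. Blood and brain were taken after decapitation at 0.5, 1, 2, 3, 5, 8 and 24 h (3 per time point). Plasma was frozen at -20°C and brain at -120 °C. Quantification was by UPLC-HRMS (ESI+, EIC m/z 476.0691) against plasma-matrix standards. Parameters were derived by noncompartmental analysis; LLOQ 5 ng/ml, with values below it set to 2.5.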

[7] = Subacute toxicity in BALB/c mouse assessed as pathological change in stomach at 25 to 250 mg/kg, IG measured daily for 30 days by H and E staining based histological analysis; format: organism-based; settings: in vivo, po, 720 h, dose 25-250 mg/kg, time 30 day
How it was run: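 Male Balb/C mice (17 per group) received 25 or 250 mg/kg intragastrically in 1% starch gel once daily for 30 days, against starch gel controls. Internal organs were examined macroscopically after the study. Sections were paraffin-embedded and stained with hematoxylin and eosin.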

[8] = Subacute toxicity in BALB/c mouse assessed as reduction in […] level at 25 to 250 mg/kg, IG measured daily for 30 days; format: organism-based; settings: in vivo, po, 720 h, dose 25-250 mg/kg, time 30 day; how it was run: as §1
[9] = Subacute toxicity in BALB/c mouse assessed as reduction in hematocrit level at 25 to 250 mg/kg, IG measured daily for 30 days; format: organism-based; settings: in vivo, po, 720 h, dose 25-250 mg/kg, time 30 day
[10] = Subacute toxicity in BALB/c mouse assessed as effect on liver weight at 25 to 250 mg/kg, IG measured daily for 30 days; format: organism-based; settings: in vivo, po, 720 h, dose 25-250 mg/kg, time 30 day

**Q.** Which Activity [1] does the source give for `N#C/C=C/c1ccc2c(S(=O)(=O)n3nc(Nc4ccc(C#N)c(Cl)c4)nc3N)cccc2c1` here?
**A.** Non-Toxic

**Q.** And the IC50 [2]?
**A.** 0.24 nM

**Q.** And the selectivity ratio [3]?
**A.** 10000

**Q.** What about the Stability [4] of the same compound?
**A.** Stable

**Q.** What about the Ratio [5] of the same compound?
**A.** Not Active

**Q.** And the t1/2 [6]?
**A.** 7.7 h

**Q.** And the Activity [7]?
**A.** Non-Toxic

**Q.** And the Activity [8]?
**A.** Non-Toxic

**Q.** What about the Activity [9] of the same compound?
**A.** Non-Toxic

**Q.** What about the Activity [10] of the same compound?
**A.** Non-Toxic
